# Assay results: ChEMBL document CHEMBL1139239, “A series of cationic sterol lipids with gene transfer and bactericidal activity” (Bioorg Med Chem, 2009)
# Activity calls are given as the source filed them. The rule behind the calls is not given here.
# Columns and labels:
# [1] = tested on: Bacillus subtilis; test: Antibacterial activity against Bacillus subtilis ATCC 6051 after 20 hrs; type: functional
# Summary of the method: (§1)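 Broth microdilution MIC: exponential-phase bacteria at 10^5 to 10^6 CFU/ml in Mueller-Hinton broth. Compound serial dilutions made in PBS and mixed 1:1 by volume with the cells, so broth is 50% v/v. Incubated 20 hours at 37°C, and the minimum inhibitory concentration was recorded.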
# [2] = tested on: Escherichia coli; test: Antibacterial activity against Escherichia coli MG1655 after 20 hrs; type: functional; summary of the method: as §1
# [3] = Toxicity against RBC assessed as hemolytic activity; type: cell-based; conditions: erythrocyte
# Summary of the method: (§2)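 Donor whole blood in heparin/ACD was chilled to 4°C, pelleted at 1000g and washed three times in phosphate/NaCl/HEPES buffer, then resuspended in PBS. Cells were mixed 1:1 with serial dilutions in PBS and held 1 h at 37°C, then spun. Diluted supernatant was read at 540 nm against buffer, with percent lysis set against 1% Triton X-100.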
# [4] = Therapeutic index, ratio of MHC for RBC to MIC for Bacillus subtilis ATCC 6051; conditions: red blood cells (RBC); read-out: TI
# Summary of the method: (§3)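 Ratio of MHC to MIC. MIC: exponential-phase B. subtilis ATC6051 or E. coli MG1655 at 10^5–10^6 CFU/ml in Mueller-Hinton broth, mixed 1:1 with serial dilutions in PBS (50% v/v broth), 20 h at 37°C. MHC: lowest concentration giving ≥2% lysis of washed donor red cells after 1 h at 37°C.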
# [5] = Therapeutic index, ratio of MHC for RBC to MIC for Escherichia coli MG1655; conditions: red blood cells (RBC); read-out: TI; summary of the method: as §3
# [6] = tested on: Bacillus subtilis; test: Antibacterial activity against Bacillus subtilis ATCC 6051 at 20 uM after 4 hrs; type: functional, organism-based; conditions: ATC6051
# Summary of the method: (§4)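 Killing assay: exponential-phase bacteria suspended in PBS at 10^5–10^6 CFU/ml and preincubated for 1 hour at 37°C. Compound added and exposure lasted 4 hours. Samples were taken, diluted in four ten-fold steps in PBS and plated on agar overnight at 37°C. Colonies were counted manually and averages plotted on a log scale.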
# [7] = tested on: Escherichia coli; test: Antibacterial activity against Escherichia coli MG1655 at 20 uM after 4 hrs; type: functional, organism-based; conditions: 50 uM, in the assay text read “50 uM” for “20 uM”; summary of the method: as §4
# [8] = Toxicity against RBC assessed as hemolytic activity at 1 to 2 mM; type: cell-based, Erythrocyte; conditions: red blood cells (RBC); read-out: Activity; summary of the method: as §2
# [9] = Toxicity against RBC assessed as hemolytic activity at 2 mM; type: cell-based; conditions: erythrocyte, 2000 µM; summary of the method: as §2
# [10] = Toxicity against bovine BAEC cells; type: cell-based, Bos taurus; conditions: cattle
# Summary of the method: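 Bovine aortic endothelial cells, passage 4–15, grown in DMEM with 10% FBS. Lipoplexes made with or without DOPE at several charge ratios up to 12 were added in serum-free OptiMem for 2 h at 37°C, then replaced with growth medium. About 20 h later, viability was read as ATP luminescence (CellTiter-Glo, 30 min), normalised to naked plasmid DNA, n = 8.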
MIC ([1]; ATC6051),MIC [2],Compound,"MIC ([1]; ATC6051, 20 h)","MIC ([2]; MG1655, 20 h)",MHC [3],selectivity ratio [4],selectivity ratio [5],Activity [6],Activity [7],hemolysis at up to 2000 µM [8],Activity [9],Activity [10]
–,–,C[C@H](CCC(=O)NCCCNCCCCNCCCN)[C@H]1CCC2=C3CC[C@@H]4C[C@H](O)CC[C@]4(C)[C@H]3C[C@H](O)[C@@]21C,28 µM,111 µM,500 µM,18,5,Active,Active,30%,–,–
–,–,C[C@H](CCC(=O)NCCCNCCCCNCCCNC(=O)CC[C@H](C)[C@@H]1CC[C@@H]2[C@@H]3[C@@H](C[C@@H](O)[C@]21C)[C@]1(C)CC[C@H](O)C[C@@H]1C[C@@H]3O)[C@H]1CC[C@H]2[C@@H]3[C@H](O)C[C@@H]4C[C@H](O)CC[C@]4(C)[C@H]3C[C@H](O)[C@]12C,4 µM,16 µM,250 µM,61,15,–,–,–,Toxic,–
–,–,C[C@H](CCC(=O)NCCCNCCCCNCCCN)[C@H]1CC[C@H]2[C@@H]3CC=C4C[C@@H](O)CC[C@]4(C)[C@H]3CC[C@]12C,57 µM,115 µM,1000 µM,18,9,–,–,30%,–,Toxic
–,–,C[C@H](CCC(=O)NCCCNCCCCNCCCN)[C@H]1CC[C@H]2[C@@H]3CC[C@@H]4C[C@H](O)CC[C@]4(C)[C@H]3CC[C@]12C,57 µM,228 µM,500 µM,9,2,Active,Active,30%,–,–
–,–,C[C@H](CCC(=O)NCCCNCCCCNCCCN)[C@H]1CC[C@H]2[C@@H]3[C@H](O)C[C@@H]4C[C@H](O)CC[C@]4(C)[C@H]3C[C@H](O)[C@]12C,> 432 µM,> 432 µM,500 µM,< 1,< 1,–,–,30%,–,–
1 µM,6 µM,POLYMYXIN B,–,–,–,–,–,–,–,–,–,–
